The source of these data is ChEMBL document CHEMBL1158173, “Carbodithioic acid esters of fluoxetine, a novel class of dual-function spermicides” (2008).

Assay type in all cases: functional
One experiment deals with Sperm. Description: (§1) Spermicidal activity in liquefied human semen assessed as drug level required to kill 100% sperm in 20 seconds.
A further experiment has as its system Candida albicans. Kind of experiment: Antifungal activity against Candida albicans after 48 hrs by broth microdilution technique. Background: Broth dilution looks for growth in wells or tubes with falling amounts of substance.
Another experiment concerns Cryptococcus neoformans. Description: Antifungal activity against Cryptococcus neoformans after 48 hrs by broth microdilution technique.
The next experiment deals with Sporothrix schenckii. Description: Antifungal activity against Sporothrix schenckii after 48 hrs by broth microdilution technique.
The test system of experiment [1] is Trichophyton mentagrophytes. Kind of experiment: Antifungal activity against Trichophyton mentagrophytes after 48 hrs by broth microdilution technique.
The test system of a further experiment is Aspergillus fumigatus. Kind of experiment: Antifungal activity against Aspergillus fumigatus after 48 hrs by broth microdilution technique.
Another experiment deals with Candida parapsilosis. Kind of experiment: Antifungal activity against Candida parapsilosis ATCC 22019 after 48 hrs by broth microdilution technique. Particulars: for MIC: Lodderomyces parapsilosis, ATCC 22019, 48 h.
The subject of the next experiment is Trichomonas vaginalis. Kind of experiment: Antitrichomonas activity against Trichomonas vaginalis after 48 hrs by trypan blue staining. The method, boiled down:
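Trichomonas vaginalis was grown in TYM medium and used in log phase, one day after routine subculture. Compounds in DMSO stock were serially diluted in TYM medium, with DMSO/TYM as vehicle control. Wells received 5 × 10³ trophozoites and were incubated anaerobically at 37 °C. Viability was scored daily by trypan blue and cell counts, and MIC was read at 48 h. Finer dilutions were then retested, and the final MIC was taken from a concentration versus viable-trophozoite-number curve.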

Experiment [2] is described as follows: as §1.

In general, MIC refers to the least concentration at which growth counts as inhibited. A lower MIC goes with inhibition by little substance.

Values after ≈ are worked out from the molar mass of the structure shown. Active and inactive are the calls of the source. The calls are words filed in the database; no cut-off is given here. Bounds are passed on as bounds.

Take `CN(CCC(Oc1ccc(C(F)(F)F)cc1)c1ccccc1)CC(O)CSC(=S)N1CCCCC1` (stereo not drawn): the outcome (in the experiment on Sperm; in the experiment on Candida albicans; in the experiment on Sporothrix schenckii; in experiment [1]; with Aspergillus fumigatus; in the experiment on Candida parapsilosis) was inactive. In addition, the MIC with Cryptococcus neoformans turned out to be 25 µg/mL (≈ 47.5 µM).

Turning to `CNCCC(Oc1ccc(C(F)(F)F)cc1)c1ccccc1` (stereo not drawn) [FLUOXETINE], the MIC came to 50 µg/mL (≈ 162 µM) in the experiment on Candida albicans; 25 µg/mL (≈ 80.8 µM) against Cryptococcus neoformans; 50 µg/mL (≈ 162 µM) against Sporothrix schenckii; 50 µg/mL (≈ 162 µM) in [1]; 50 µg/mL (≈ 162 µM) against Candida parapsilosis; 28 µg/mL (≈ 90.5 µM) against Trichomonas vaginalis. In addition, in the experiment with Aspergillus fumigatus, the result was inactive.

With `CN(CCC(Oc1ccc(C(F)(F)F)cc1)c1ccccc1)CC(O)CSC(=S)N1CCCC1` (stereo not drawn), the result (with Sperm; in the experiment with Candida albicans; in the experiment with Cryptococcus neoformans; in the experiment on Sporothrix schenckii; in experiment [1]; in the experiment with Aspergillus fumigatus) was inactive. Besides, the outcome in the experiment with Candida parapsilosis was inactive.

On to `CN(CCC(Oc1ccc(C(F)(F)F)cc1)c1ccccc1)C(=S)SCCCl` (stereo not drawn), for which, in experiment [2], the MEC is 1%. The MIC came to 50 µg/mL (≈ 112 µM) with Candida albicans; 50 µg/mL (≈ 112 µM) against Cryptococcus neoformans; 25 µg/mL (≈ 55.8 µM) against Sporothrix schenckii; 12.5 µg/mL (≈ 27.9 µM) in experiment [1]; 50 µg/mL (≈ 112 µM) with Aspergillus fumigatus; 25 µg/mL (≈ 55.8 µM) in the experiment with Candida parapsilosis. Also, in the experiment on Trichomonas vaginalis, the MIC is > 200 µg/mL.

On to `CN(C)CCSC(=S)N(C)CCC(Oc1ccc(C(F)(F)F)cc1)c1ccccc1` (stereo not drawn), for which the MEC in experiment [2] stood at 1%. Besides, the MIC against Candida albicans came to 50 µg/mL (≈ 110 µM); in the experiment on Cryptococcus neoformans, 50 µg/mL (≈ 110 µM); against Sporothrix schenckii it was 12.5 µg/mL (≈ 27.4 µM); in [1], 6.25 µg/mL (≈ 13.7 µM); with Aspergillus fumigatus, 25 µg/mL (≈ 54.8 µM); in the experiment on Candida parapsilosis it was 50 µg/mL (≈ 110 µM). In the experiment on Trichomonas vaginalis, this compound came in with an MIC of 52 µg/mL (≈ 114 µM).

Regarding `CN(CCC(Oc1ccc(C(F)(F)F)cc1)c1ccccc1)C(=S)SCC(O)CN1CCCC1` (stereo not drawn), in experiment [2], the MEC is 0.5%. The result in the experiment on Candida albicans and with Cryptococcus neoformans was inactive. The MIC stood at 50 µg/mL (≈ 97.5 µM) against Sporothrix schenckii; 25 µg/mL (≈ 48.8 µM) in experiment [1]; 50 µg/mL (≈ 97.5 µM) with Aspergillus fumigatus; 50 µg/mL (≈ 97.5 µM) with Candida parapsilosis; 6.95 µg/mL (≈ 13.6 µM) with Trichomonas vaginalis.

Consider `CN(CCC(Oc1ccc(C(F)(F)F)cc1)c1ccccc1)C(=S)SCC(O)CN1CCOCC1` (stereo not drawn), for which the result (with Sperm; with Candida albicans; in the experiment with Cryptococcus neoformans; with Sporothrix schenckii; in [1]; in the experiment on Candida parapsilosis) was inactive. The MIC against Aspergillus fumigatus was 50 µg/mL (≈ 94.6 µM).

As for `CN(CCC(Oc1ccc(C(F)(F)F)cc1)c1ccccc1)C(=S)SCC(O)CN1CCCCC1` (stereo not drawn), the result in the experiment on Sperm, with Candida albicans, in the experiment with Cryptococcus neoformans, with Sporothrix schenckii and with Aspergillus fumigatus was inactive. For the same compound, the MIC (in experiment [1]; with Candida parapsilosis) was 50 µg/mL (≈ 94.9 µM) throughout.

`CN(CCC(Oc1ccc(C(F)(F)F)cc1)c1ccccc1)C(=S)[S-].[Na+]` (stereo not drawn): the MEC in experiment [2] is reported as 1%. The outcome (with Candida albicans; in the experiment on Sporothrix schenckii; in experiment [1]; with Aspergillus fumigatus; with Candida parapsilosis) was inactive. For the same compound, the MIC amounted to 25 µg/mL with Cryptococcus neoformans and 96 µg/mL against Trichomonas vaginalis.

Take `CN(CCC(Oc1ccc(C(F)(F)F)cc1)c1ccccc1)CC(O)CSC(=S)N1CCOCC1` (stereo not drawn): the outcome with Sperm, in the experiment with Candida albicans, with Cryptococcus neoformans and in the experiment on Aspergillus fumigatus was inactive. Besides, the MIC was 25 µg/mL (≈ 47.3 µM) against Sporothrix schenckii, 12.5 µg/mL (≈ 23.6 µM) in experiment [1] and 50 µg/mL (≈ 94.6 µM) with Candida parapsilosis.

Regarding `CN1CCN(CC(O)CSC(=S)N(C)CCC(Oc2ccc(C(F)(F)F)cc2)c2ccccc2)CC1` (stereo not drawn), the MEC in experiment [2] was 0.5%. The MIC in the experiment with Candida albicans stood at 50 µg/mL (≈ 92.3 µM); against Cryptococcus neoformans, 25 µg/mL (≈ 46.2 µM); against Sporothrix schenckii it was 25 µg/mL (≈ 46.2 µM); in [1], 25 µg/mL (≈ 46.2 µM); against Aspergillus fumigatus, 25 µg/mL (≈ 46.2 µM); with Candida parapsilosis it was 50 µg/mL (≈ 92.3 µM). The compound further registered an MIC in the experiment on Trichomonas vaginalis of 12 µg/mL (≈ 22.2 µM).

Turning to `CN1CCN(C(=S)SCC(O)CN(C)CCC(Oc2ccc(C(F)(F)F)cc2)c2ccccc2)CC1` (stereo not drawn), the MEC in experiment [2] amounted to 1%. For the same compound, the outcome in the experiment with Candida albicans, in the experiment with Sporothrix schenckii, with Aspergillus fumigatus and with Candida parapsilosis was inactive. The values for the MIC (against Cryptococcus neoformans; in experiment [1]; in the experiment with Trichomonas vaginalis) were 12.5 µg/mL (≈ 23.1 µM), 25 µg/mL (≈ 46.2 µM) and 6.68 µg/mL (≈ 12.3 µM), respectively.

Regarding `CCN(CC)CCSC(=S)N(C)CCC(Oc1ccc(C(F)(F)F)cc1)c1ccccc1` (stereo not drawn), the MEC in experiment [2] is recorded as 1%. Also, the MIC with Candida albicans worked out at 50 µg/mL (≈ 103 µM); in the experiment with Cryptococcus neoformans, 50 µg/mL (≈ 103 µM); in the experiment with Sporothrix schenckii, 6.25 µg/mL (≈ 12.9 µM); in experiment [1] it was 12.5 µg/mL (≈ 25.8 µM); in the experiment on Aspergillus fumigatus, 6.25 µg/mL (≈ 12.9 µM); in the experiment with Candida parapsilosis, 50 µg/mL (≈ 103 µM). Further, inhibition of growth against Trichomonas vaginalis (MIC) required 24 µg/mL (≈ 49.5 µM).

For the compound `CCN(CC)CC(O)CSC(=S)N(C)CCC(Oc1ccc(C(F)(F)F)cc1)c1ccccc1` (stereo not drawn), the MEC in [2] worked out at 0.5%. For the same compound, the result with Candida albicans, in the experiment with Cryptococcus neoformans and with Sporothrix schenckii was inactive. Also, the MIC in [1] was 25 µg/mL (≈ 48.6 µM); against Aspergillus fumigatus, 50 µg/mL (≈ 97.1 µM); in the experiment with Candida parapsilosis, 50 µg/mL (≈ 97.1 µM); with Trichomonas vaginalis it was > 200 µg/mL.

As to `CN(CCC(Oc1ccc(C(F)(F)F)cc1)c1ccccc1)C(=S)SCc1ccccc1` (stereo not drawn), the MEC in experiment [2] is on record as 1%. Moreover, the outcome (in the experiment with Candida albicans; in the experiment on Cryptococcus neoformans; in the experiment on Sporothrix schenckii; in experiment [1]; in the experiment on Aspergillus fumigatus; in the experiment on Candida parapsilosis) was inactive. Further, the minimal inhibitory concentration (MIC) in the experiment with Trichomonas vaginalis is > 200 µg/mL.

Regarding `CN(CCC(Oc1ccc(C(F)(F)F)cc1)c1ccccc1)C(=S)SCC(O)CN1CCCCCC1` (stereo not drawn), the MEC in [2] is 0.5%. Further, the MIC in the experiment on Candida albicans was 50 µg/mL (≈ 92.5 µM); in [1], 25 µg/mL (≈ 46.2 µM); against Aspergillus fumigatus it was 25 µg/mL (≈ 46.2 µM); against Candida parapsilosis, 50 µg/mL (≈ 92.5 µM); against Trichomonas vaginalis, > 200 µg/mL. Further, the result with Cryptococcus neoformans and in the experiment on Sporothrix schenckii was inactive.

`CCCCCCCCCc1ccc(OCCOCCOCCOCCOCCOCCOCCOCCOCCO)cc1` [NONOXYNOL 9]: the MEC in experiment [2] worked out at 0.05%. The outcome (in the experiment on Candida albicans; in the experiment with Cryptococcus neoformans; in the experiment on Sporothrix schenckii; in [1]; with Aspergillus fumigatus) was inactive. Besides, the MIC against Candida parapsilosis came to 50 µg/mL (≈ 81.1 µM); against Trichomonas vaginalis, 23 µg/mL (≈ 37.3 µM).

As for `CN(CCC(Oc1ccc(C(F)(F)F)cc1)c1ccccc1)C(=S)SCCN1CCCCC1` (stereo not drawn), in [2], the MEC was 1%. For the same compound, the MIC was found to be 3.12 µg/mL (≈ 6.28 µM) with Candida albicans; 1.56 µg/mL (≈ 3.14 µM) in the experiment with Cryptococcus neoformans; 6.25 µg/mL (≈ 12.6 µM) in the experiment on Sporothrix schenckii; 6.25 µg/mL (≈ 12.6 µM) in [1]; 12.5 µg/mL (≈ 25.2 µM) with Aspergillus fumigatus; 1.56 µg/mL (≈ 3.14 µM) against Candida parapsilosis. Besides, the MIC in the experiment with Trichomonas vaginalis was 13.5 µg/mL (≈ 27.2 µM).
